# Data reported in ChEMBL document CHEMBL1649503, “Alkoxyalkyl esters of 9-(s)-(3-hydroxy-2-phosphonomethoxypropyl) adenine are potent and selective inhibitors of hepatitis B virus (HBV) replication in vitro and in HBV transgenic mice in vivo” (Antimicrob Agents Chemother, 2009).
# How the values were obtained:
# [1] = Tmax in Swiss-Webster mouse liver at 10 mg/kg, po after 24 hrs; type: ADME, organism-based; design: dose 10 mg/kg, route oral
# Outline: (§1)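 Female Swiss-Webster mice (about 25 g) each got a single 10 mg/kg dose of the 14C-labeled (8-14C) ester (50 mCi/mmol) in 0.7% saline, by oral gavage or ip injection. Blood was taken at 1, 3, 6, 12 and 24 h, and liver, spleen, kidney, lung, heart and brain were excised, washed and weighed. Radioactivity was measured by scintillation counting as µM plasma equivalents or nmol/g tissue, mean of three per time point.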
# [2] = Tmax in Swiss-Webster mouse plasma at 10 mg/kg, po after 24 hrs; type: ADME, organism-based; design: dose 10 mg/kg, route oral
# Outline: (§2)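 Female Swiss-Webster mice (about 25 g) got one 10 mg/kg dose of the 8-14C-labeled ester (50 mCi/mmol) in 0.7% saline, by oral gavage or intraperitoneal injection. Blood was taken at 1, 3, 6, 12 and 24 h. Liver, spleen, kidney, lung, heart and brain were excised, washed and weighed. Drug plus metabolites were measured by liquid scintillation as µM plasma equivalents or nmol/g tissue. Each time point is the mean of three replicates.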
# [3] = Cytotoxicity against human HepG2(2.2.15) cells after 24 hrs by neutral red assay; type: cell-based
# Outline: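 2.2.15 cells, RPMI 1640 with 2% FBS, dosed daily for nine consecutive days. Viability was read by neutral red uptake, absorbance of internalized dye at 510, 24 h after the last treatment, three cultures per concentration.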
# HepG2 [4] = assay: Drug metabolism in human HepG2 cells assessed as unidentified metabolite uptake at 10 uM after 24 hrs; type: ADME, cell-based; conditions: hepg2, 24 h
# Outline: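 Nearly confluent HepG2 flasks got 14C-labeled drug (final 10 µM, 50 mCi/mmol) for 24 h. Cells were washed with cold PBS, lysed in water by two freeze-thaw cycles and sonication, then extracted with cold TCA (8% final) and centrifuged at 4°C. Supernatant was counted and analyzed by SAX ion-exchange HPLC, with metabolites assigned by retention versus reference standards.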
# Hepatitis B virus [5] = assay: Antiviral activity against HBV infected in transgenic mouse assessed as decrease in liver viral DNA level at 4 mg/kg, po administered daily for 14 days measured post last dose; type: functional
# Outline: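 Homozygous male and female HBV transgenic mice (founder 1.3.32; 22.2 ± 2.8 g) received drug in distilled water by oral gavage, 0.1 ml/10 g, at 7 µmol/kg (4 mg/kg) daily for 14 days. About 0.1 g liver was lysed at necropsy, and DNA was extracted with phenol-chloroform. HBV DNA was measured by qPCR normalized to GAPDH, using duplicate CTs against a dilution standard curve, in relative units/µg cell DNA.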
# Lung [6] = assay: Cmax in Swiss-Webster mouse lung assessed per gram of tissue at 10 mg/kg, po after 24 hrs; type: ADME, organism-based; design: dose 10 mg/kg, route oral; conditions: in vivo; outline: as §1
# Spleen [7] = assay: AUC in Swiss-Webster mouse spleen assessed per gram of tissue at 10 mg/kg, ip after 24 hrs; type: ADME, organism-based; design: time < 24 hr, dose 10 mg/kg, route intraperitoneal; conditions: in vivo; outline: as §1
# [8] = Tmax in Swiss-Webster mouse brain at 10 mg/kg, po after 24 hrs; type: ADME, organism-based; design: dose 10 mg/kg, route oral; outline: as §1
# Liver [9] = assay: Cmax in Swiss-Webster mouse liver assessed per gram of tissue at 10 mg/kg, ip after 24 hrs; type: ADME, organism-based; design: dose 10 mg/kg, route intraperitoneal; conditions: in vivo; outline: as §1
# [10] = Tmax in Swiss-Webster mouse heart at 10 mg/kg, ip after 24 hrs; type: ADME, organism-based; design: dose 10 mg/kg, route intraperitoneal; outline: as §1
# Mus musculus [11] = assay: Toxicity in transgenic mouse at 30 to 100 mg/kg, po assessed as mortality after 7 days; type: organism-based; design: dose 30-100 mg/kg, route oral; conditions: in vivo, 168 h
# [12] = Tmax in Swiss-Webster mouse kidney at 10 mg/kg, ip after 24 hrs; type: ADME, organism-based; design: dose 10 mg/kg, route intraperitoneal; outline: as §1
# [13] = Tmax in Swiss-Webster mouse liver at 10 mg/kg, ip after 24 hrs; type: ADME, organism-based; design: dose 10 mg/kg, route intraperitoneal; outline: as §1
# Heart [14] = assay: Cmax in Swiss-Webster mouse heart assessed per gram of tissue at 10 mg/kg, ip after 24 hrs; type: ADME, organism-based; design: dose 10 mg/kg, route intraperitoneal; conditions: in vivo; outline: as §1
# [15] = Tmax in Swiss-Webster mouse spleen at 10 mg/kg, po after 24 hrs; type: ADME, organism-based; design: dose 10 mg/kg, route oral; outline: as §2
# Liver [16] = assay: AUC in Swiss-Webster mouse liver assessed per gram of tissue at 10 mg/kg, ip after 24 hrs; type: ADME, organism-based; design: time < 24 hr, dose 10 mg/kg, route intraperitoneal; conditions: in vivo; outline: as §1
# Mus musculus [17] = assay: Toxicity in transgenic mouse at 30 to 100 mg/kg, po assessed as morbidity after 7 days; type: organism-based; design: dose 30-100 mg/kg, route oral; conditions: in vivo, 168 h
# [18] = Tmax in Swiss-Webster mouse kidney at 10 mg/kg, po after 24 hrs; type: ADME, organism-based; design: dose 10 mg/kg, route oral; outline: as §1
# Spleen [19] = assay: AUC in Swiss-Webster mouse spleen assessed per gram of tissue at 10 mg/kg, po after 24 hrs; type: ADME, organism-based; design: time < 24 hr, dose 10 mg/kg, route oral; conditions: in vivo; outline: as §1
# Hepatitis B virus [20] = assay: Antiviral activity against HBV harboring RNA polymerase M204V mutant gene infected in human HuH7 cells assessed as decrease in viral transient transfection after 5 days; conditions: Huh-7, 5 days
# Brain [21] = assay: Cmax in Swiss-Webster mouse brain assessed per gram of tissue at 10 mg/kg, po after 24 hrs; type: ADME, organism-based; design: dose 10 mg/kg, route oral; conditions: in vivo; outline: as §1
# [22] = Oral bioavailability in Swiss-Webster mouse at 10 mg/kg after 24 hrs; type: ADME, organism-based; conditions: in vivo
# Outline: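 Same single 10 mg/kg 14C-labeled dose (50 mCi/mmol, 0.7% saline) given to female Swiss-Webster mice orally or ip. Plasma sampled 1–24 h and counted by liquid scintillation. Relative oral bioavailability came from AUCs of drug plus metabolites, computed as printed: […].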
# Mus musculus [23] = assay: Toxicity in transgenic mouse at 10 mg/kg, po assessed as morbidity after 7 days; type: organism-based; design: dose 10 mg/kg, route oral; conditions: in vivo, 168 h
# Heart [24] = assay: AUC in Swiss-Webster mouse heart assessed per gram of tissue at 10 mg/kg, ip after 24 hrs; type: ADME, organism-based; design: time < 24 hr, dose 10 mg/kg, route intraperitoneal; conditions: in vivo; outline: as §1
# Lung [25] = assay: Cmax in Swiss-Webster mouse lung assessed per gram of tissue at 10 mg/kg, ip after 24 hrs; type: ADME, organism-based; design: dose 10 mg/kg, route intraperitoneal; conditions: in vivo; outline: as §1
# HepG2 [26] = assay: Drug metabolism in human HepG2 cells assessed as HPMPApp uptake at 10 uM after 48 hrs; type: ADME, cell-based; conditions: hepg2, 48 h
# Heart [27] = assay: Cmax in Swiss-Webster mouse heart assessed per gram of tissue at 10 mg/kg, po after 24 hrs; type: ADME, organism-based; design: dose 10 mg/kg, route oral; conditions: in vivo; outline: as §1
# Hepatitis B virus [28] = assay: Antiviral activity against HBV harboring RNA polymerase N236T mutant gene infected in human HuH7 cells assessed as decrease in viral transient transfection […]; type: functional, organism-based; conditions: Huh-7
# Outline: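 Lamivudine- and adefovir-resistant HBV mutants introduced into Huh7 cells by transient transfection. Compounds were tested in a 5-day assay.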
# Hepatitis B virus [29] = assay: Antiviral activity against HBV harboring RNA polymerase L180M/M204V mutant gene infected in human HuH7 cells assessed as decrease in viral transient transfection after 5 days; conditions: Huh-7, 5 days
# HepG2 [30] = assay: Drug metabolism in human HepG2 cells assessed as HPMPAp uptake at 10 uM after 48 hrs; type: ADME, cell-based; conditions: hepg2, 48 h
# Mus musculus [31] = assay: Toxicity in transgenic mouse at 10 mg/kg, po assessed as mortality after 7 days; type: organism-based; design: dose 10 mg/kg, route oral; conditions: in vivo, 168 h
# Brain [32] = assay: AUC in Swiss-Webster mouse brain assessed per gram of tissue at 10 mg/kg, ip after 24 hrs; type: ADME, organism-based; design: time < 24 hr, dose 10 mg/kg, route intraperitoneal; conditions: in vivo; outline: as §1
# Brain [33] = assay: AUC in Swiss-Webster mouse brain assessed per gram of tissue at 10 mg/kg, po after 24 hrs; type: ADME, organism-based; design: time < 24 hr, dose 10 mg/kg, route oral; conditions: in vivo; outline: as §1
# Hepatitis B virus [34] = assay: Antiviral activity against wild type HBV infected in human HuH7 cells assessed as decrease in viral transient transfection after 5 days; conditions: Huh-7, 5 days
smiles,measurement,setting,value
CCCCCCCCCCCCCCCCOCCCOP(=O)(O)CO[C@H](CO)Cn1cnc2c(N)ncnc21,Tmax,[1],3 h
same,Tmax,[2],1 h
same,CC50 at 24 h,[3],> 300 µM
same,Drug uptake,HepG2 [4],596 pmol
same,ED50,"Hepatitis B virus [5]; Hepatitis B virus, Liver, 336 h",0.096 µmol/kg
same,ED90,Hepatitis B virus [5]; dose 4 mg/kg,2.97 µmol/kg
same,Cmax,Lung [6],2.89 nmol/g
same,AUC,Spleen [7],16.3 nmol·h/g
same,Tmax,[8],3 h
same,Cmax,Liver [9],131.5 nmol/g
same,Tmax,[10],1 h
same,Activity,Mus musculus [11],Toxic
same,Tmax,[12],1 h
same,Tmax,[13],1 h
same,Cmax,Heart [14],0.57 nmol/g
same,Tmax,[15],3 h
same,AUC,Liver [16],545.1 nmol·h/g
same,Activity,Mus musculus [17],Toxic
same,Tmax,[18],3 h
same,AUC,Spleen [19],3.9 nmol·h/g
same,EC50,Hepatitis B virus [20],900 nM
same,EC90,Hepatitis B virus [20],3.2 µM
same,Cmax,Brain [21],0.07 nmol/g
same,bioavailability,[22],64%
same,Activity,Mus musculus [23],Non-toxic
same,AUC,Heart [24],3.8 nmol·h/g
same,Cmax,Lung [25],2.84 nmol/g
same,Drug uptake,HepG2 [26],444 pmol
same,Cmax,Heart [27],0.2 nmol/g
same,EC50,Hepatitis B virus [28],> 100 µM
same,EC90,Hepatitis B virus [28],> 100 µM
same,EC50,Hepatitis B virus [29],700 nM
same,EC90,Hepatitis B virus [29],2800 nM
same,Drug uptake,HepG2 [30],344 pmol
same,Activity,Mus musculus [31],Non-toxic
same,AUC,Brain [32],0.98 nmol·h/g
same,AUC,Brain [33],0.68 nmol·h/g
same,EC50,Hepatitis B virus [34],800 nM
same,EC90,Hepatitis B virus [34],3000 nM
